In the library only some 1.5% were active in any assay of this set; here they are far more common.
EBI2 block: blocks human EBI2 receptor beta-arrestin signaling; P32249; EBI2 beta-arrestin recruitment, luminescence, 7a,25-OHC stimulated; inhibition, % at 5 µM; hit rate 0.81% among 360,000; AID 651636; in the data active means inhibition above about 38%;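 further: enzyme fragment complementation signal reports receptor beta-arrestin coupling in cells; 0% = agonist plus DMSO wells and 100% = wells without agonist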
Target sequence (P32249 whole entry, looked up, the tested form may be a part): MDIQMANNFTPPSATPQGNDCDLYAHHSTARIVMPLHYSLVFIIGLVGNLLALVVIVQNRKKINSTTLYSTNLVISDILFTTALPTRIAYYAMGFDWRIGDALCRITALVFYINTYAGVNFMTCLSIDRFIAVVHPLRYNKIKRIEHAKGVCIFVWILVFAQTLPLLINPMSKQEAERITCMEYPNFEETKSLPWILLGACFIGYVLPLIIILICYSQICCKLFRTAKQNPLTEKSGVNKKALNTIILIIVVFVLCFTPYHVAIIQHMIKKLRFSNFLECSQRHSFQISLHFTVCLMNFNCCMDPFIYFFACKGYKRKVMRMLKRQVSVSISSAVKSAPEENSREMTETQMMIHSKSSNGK
CXCR6 inh: CXCR6 (human) receptor inhibition; O00574; CHO-K1 PathHunter CXCR6 beta-arrestin, luminescence; inhibition, % at 20 µM; hit rate 0.36% among 360,000; AID 602244; in the data active means inhibition above about 34%, passing the limit was not always enough;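 further: antagonist mode with CXCL16 agonist at 10 nM final; 0% = 10 nM CXCL16 with DMSO and 100% = unstimulated wells without agonist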
Target sequence (O00574 whole entry, looked up): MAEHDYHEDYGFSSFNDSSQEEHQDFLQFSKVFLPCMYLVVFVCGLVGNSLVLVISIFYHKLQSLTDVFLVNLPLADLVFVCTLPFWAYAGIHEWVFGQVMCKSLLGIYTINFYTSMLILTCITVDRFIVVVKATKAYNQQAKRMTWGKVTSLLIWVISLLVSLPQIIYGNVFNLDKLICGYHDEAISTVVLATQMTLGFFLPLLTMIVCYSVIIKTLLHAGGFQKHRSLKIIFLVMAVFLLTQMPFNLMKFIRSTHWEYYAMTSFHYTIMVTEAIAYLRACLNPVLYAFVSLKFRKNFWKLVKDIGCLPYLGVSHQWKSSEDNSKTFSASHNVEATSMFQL
APJ antag: APJ receptor antagonism. CHO-K1 APJ beta-arrestin complementation, luminescence. P35414. inhibition, % at 20 µM. hit rate 0.32% among 330,000. AID 2521;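 active means inhibition above about 40% at 20 µM, limit read from the data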;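 further: cells challenged with 10 nM apelin-13 agonist together with compound; plate controls were apelin-13 plus DMSO wells for no effect and DMSO wells lacking apelin-13 for full effect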
CCR6 antag: CCR6 (human) receptor antagonism; inhibition, % at 20 µM; CHO-K1 CCR6 PathHunter beta-arrestin, luminescence, CCL20-stimulated; hit rate 0.49% among 340,000; P51684;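 active means compounds whose inhibition of the agonist-driven luminescence signal at 20 µM reaches about 50%, limit read from the data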;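 further: cells stimulated with CCL20 at 14 nM final; plate controls were DMSO with CCL20 for no effect and DMSO without agonist for full effect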
APJ ag: APJ receptor agonism; P35414; CHO-K1 APJ PathHunter beta-arrestin, luminescence; 0% DMSO wells, 100% apelin; activation, % at 20 µM; hit rate 0.11% among 330,000; AID 2520;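 active means activation more than six SD over the plate average, tested at 20 µM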;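 further: 0% = DMSO alone and 100% = apelin-13 at 10 nM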
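Test system: CHO-K1 APJ beta-arrestin complementation cell line. Amount: cell density 1000 per well. Controls: DMSO negative, 10 nM Apelin-13 positive. Signal: luminescent beta-gal fragment complementation, chemiluminescent substrate. Read-out basis: agonist-driven arrestin binding to APJ. Timing: compound stimulation 90 min at 25 °C, detection 60 min.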
EBI2 antag conf: EBI2 (human) antagonism, single concentration confirmation | shares compounds with EBI2 block | EBI2 beta-arrestin luminescence, 7a,25-OHC antagonism | inhibition, % at 5 µM | hit rate 29% among 2,400 | AID 651997;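 active means inhibition of at least 50%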
EBI2 ag: counter-screen for EBI2 antagonists: EBI2 agonist activity; 2,400 tested, under 10 active; shares compounds with EBI2 block; activation, % at 5 µM; EBI2-expressing cells, agonist mode, luminescence, 60 min; 0% vehicle, 100% 7α,25-dihydroxycholesterol control;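 active means activation of at least 50%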
bGal counter: beta-galactosidase inhibition counter-screen; shares compounds with EBI2 block; inhibition, % at 5 µM; hit rate 1% among 2,400; purified beta-galactosidase, luminescent Galacton Star, 15 min; AID 652176;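 active means replicate-average signal at least 3 plate SD below neutral wells, shown as high inhibition, flagging enzyme-inhibiting false positives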;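 further: 0% = DMSO wells with enzyme and 100% = wells lacking enzyme; higher means stronger loss of beta-gal luminescence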
An asterisk follows results filed as active; nt = no result shown.

SMILES	EBI2 block	CXCR6 inh	APJ antag	CCR6 antag	APJ ag	EBI2 antag conf	EBI2 ag	bGal counter
COc1cc2nc(CN3CCN(S(=O)(=O)c4ccccc4)CC3)[nH]c(=O)c2cc1OC	46.6*	-16.6	11.3	3.4	-0.9	22.8	-0.9	-8.5
Cc1ccc2c(CC(=O)N3CCN(S(=O)(=O)c4ccc5c(c4)OCCO5)CC3)coc2c1	50.4*	-0.2	0.9	-3.3	-0.9	13.3	-0.6	-10.3
O=c1[nH]c(CN2CCN(S(=O)(=O)c3ccc(Cl)cc3)CC2)nc2cc(Cl)ccc12	89.4*	-10.6	8.4	-2.2	-2.8	69.2*	0.1	8.9
O=c1[nH]c(CN2CCN(S(=O)(=O)c3cccs3)CC2)nc2c(Br)cc(Br)cc12	54.2*	7.8	-17.5	16.3	2.7	21.6	0.2	5.2
CCOC(=O)/C(C#N)=C/c1c(Oc2cc(C)cc(C)c2)nc2ccccn2c1=O	50.5*	4.7	-1.8	12.0	-1.2	34.2	0.8	1.6
O=C(COc1ccc(F)cc1)N1CCC(Cc2ccccc2)CC1	74.5*	-4.3	23.5	3.1	-4.8	50.3*	0.9	9.6
Cc1c(C(=O)NCc2cccc([N+](=O)[O-])c2)sc(=O)n1Cc1ccc(C(C)C)cc1	10.1	1.8	nt	nt	nt	nt	nt	nt
CCC(C)[C@H]1CNC(=O)C(=O)N1CCc1cccc2ccccc12 (stereo not given in full)	11.4	1.3	nt	nt	nt	nt	nt	nt
COc1cc(/C=C2\CCC(C)C3=C(c4cc(OC)c(OC)c(OC)c4)C(C#N)=C(N)OC32)cc(OC)c1OC (stereo not given)	45.0*	3.2	nt	17.2	nt	20.4	0.2	9.7
O=C(/C=C/c1ccc(OC2CSC2)cc1)c1ccc(Cl)cc1	42.8*	0.2	14.1	2.1	-3.4	11.5	-0.2	8.0
CCCCCCCN(c1ccccc1)[C@@H]1C[C@H]2CCCC(=O)N3CC[C@@H](C1)[C@@H]23	9.0	18.7	nt	42.2	nt	nt	nt	nt
CCOc1ccc(NC(=S)Nc2cccc3cnccc23)cc1	65.6*	-7.6	-56.1	9.4	1.0	25.0	1.5	6.8
Cc1c(C(=O)Oc2cccc3ccccc23)cnn1-c1ccccc1	31.1*	-0.8	-6.0	4.0	-2.2	4.5	-0.5	2.3
Clc1ccc(OCc2nnnn2-c2ccccc2)cc1	78.6*	-1.8	6.8	22.1	-4.9	54.4*	1.6	3.8
COc1ccc(CCNC(=O)c2cc(C(=O)c3cc(C)ccc3O)cn(CCc3ccc(OC)cc3)c2=O)cc1	4.6	-3.3	-19.4	13.7	3.6	nt	nt	nt
[O-][n+]1onc2c1CCc1c-2nc(-c2ccccc2)n1OCc1ccccc1	48.9*	9.2	-16.9	16.5	-3.4	39.8	0.5	4.0
O=C(COC(=O)c1ccccc1SCC(=O)N1CCCC1)NCc1ccc(F)cc1	4.7	1.3	nt	nt	nt	nt	nt	nt
CCN(CC)C(=O)c1cccc(-c2csc(C(O)c3ccc(F)cc3)n2)c1 (stereo not given)	-4.7	-10.9	nt	nt	nt	nt	nt	nt
COc1ccc(C(=O)/C=C/c2ccccc2F)c(OC(=O)c2ccc([N+](=O)[O-])cc2)c1	10.7	7.7	-4.5	14.9	-0.8	nt	nt	nt
CN1CCc2c(sc(/N=C/c3c[nH]c4ccccc34)c2C(N)=O)C1	-2.5	-24.7	18.6	34.7	-1.2	nt	nt	nt
Fc1ccc(NC(=S)Nc2cccc3ccccc23)cc1	3.3	-13.4	-21.1	8.8	0.4	nt	nt	nt
Cc1ccc(C(=O)COC(=O)CN2C(=O)C3C4C=CC(C4)C3C2=O)cc1[N+](=O)[O-] (stereo not given)	1.5	24.7	38.2	37.9	-10.8	nt	nt	nt
O=C1CSC(=Nc2ccccc2[N+](=O)[O-])N1	1.1	4.3	8.0	6.6	-3.3	nt	nt	nt
CCOc1ccc(NC(=S)Nc2ccccc2C2CC2)cc1	59.6*	-2.4	-0.4	8.4	-3.9	32.4	1.5	5.2
COc1ccccc1C(=O)N1CCN(C(=O)c2oc3c(C)c(C)ccc3c2C)CC1	51.3*	-16.4	nt	nt	nt	43.3	0.1	-20.0
SMILES	EBI2 block	CXCR6 inh	APJ antag	CCR6 antag	APJ ag	EBI2 antag conf	EBI2 ag	bGal counter
CCC(=O)c1ccc(OCC(=O)NCC2(N3CCCCC3)CCCCC2)cc1	-3.4	3.6	1.6	22.4	-3.5	nt	nt	nt
CC(C)c1cc(C(=O)N2CCN(C(c3ccccc3)c3ccccc3)CC2)no1	20.3	21.9	-3.3	10.2	-2.3	nt	nt	nt
C[C@H]1CN([C@@H](C)CO)C(=O)c2cc(Br)cnc2O[C@H]1CN(C)C(=O)C1CCC1	-4.1	-0.4	nt	nt	nt	nt	nt	nt
COc1ccc(C(=O)C[C@@H]2OC[C@H](Cc3ccccc3)N2S(=O)(=O)c2ccc(C)cc2)cc1OC	17.3	nt	nt	nt	nt	nt	nt	nt
CN(C)c1ncnc2c1ncn2[C@H]1CN(Cc2ccc(F)cc2)C[C@@H](CO)O1	2.8	-10.5	nt	nt	nt	nt	nt	nt
Brc1ccc(-c2nnc3sc(CN4CCC5(CC4)OCCO5)cn23)cc1	55.8*	5.2	9.6	14.2	-1.7	36.0	-0.2	-10.1
CCCC[C@@H]1Cc2[nH][nH]c(=O)c2[C@H](c2ccc3ccccc3c2)O1	1.9	-6.2	nt	nt	nt	nt	nt	nt
CCOC(=O)Nc1ccc(Oc2ccccc2)cc1	22.5	2.5	-13.7	-31.1	-0.7	nt	nt	nt
CSc1ccc(/C=C/C(=O)c2ccc(NC(=O)Cc3ccccc3)cc2)cc1	92.0*	2.5	2.3	1.8	-2.0	80.2*	0.6	7.2
COc1cc(-c2cc3nc(NCc4ccco4)ccn3n2)cc(OC)c1OC	12.2	0.8	nt	nt	nt	nt	nt	nt
Cc1ccc2nsnc2c1NC(=O)CCl	-5.7	-0.8	6.1	-4.8	-3.0	nt	nt	nt
O=S(=O)(c1ccccc1)N1CCN(CC(O)COc2ccc3c(c2)CCC3)CC1 (stereo not given)	83.0*	-0.9	10.3	-2.4	0.6	69.2*	1.9	-4.3
C=C(C)COc1ccc(-c2nc(N)nc(C)c2-c2ccc(OC)cc2)c(O)c1	44.3*	7.0	2.2	2.0	-2.6	21.5	-1.0	-14.3
Cc1ccc(C(=O)Nc2cccc(S(=O)(=O)N3CCCCC3)c2)cc1S(=O)(=O)N1CCOCC1	-13.2	-2.4	nt	11.9	nt	nt	nt	nt
O=C1C=C(c2cc3ccccc3s2)C[C@@H](c2ccc(F)cc2)C1	52.7*	-1.0	11.2	8.6	-4.6	44.5	-1.2	-8.3
COc1ccc(-c2[nH]ncc2CN2CCN(C(=O)c3ccco3)CC2)cc1F	2.4	-2.6	6.7	9.0	-1.9	nt	nt	nt
N#Cc1c(N2CCN(C(=O)c3ccccc3Cl)CC2)nc(-c2ccccc2)c2c1CCCC2	15.1	16.2	21.7	16.6	1.0	nt	nt	nt
COC(=O)c1ccc(Oc2ccc(C(F)(F)F)cn2)cc1	43.5*	4.1	5.4	5.5	-3.9	38.3	1.8	1.2
COc1ccc(OCC(=O)N/N=C(\C)c2ccc(-n3ccnc3)cc2)cc1	-6.6	-2.9	-7.7	-18.4	-1.4	nt	nt	nt
O=C(NCCc1ccc2c(c1)OCO2)Oc1ccccc1	1.6	-3.2	nt	nt	nt	nt	nt	nt
COC(=O)N/N=C/c1cc(N=Nc2ccccc2)ccc1O	-11.0	28.7	-16.6	39.2	0.9	nt	nt	nt

High-throughput results from PubChem BioAssay.
